From PubChem
Rows were chosen to be rich in hits. Some 4.5% of all compounds tested hit in one or more screens of this group.
p97 inhibitor: inhibitors of human p97 ATPase; P55072; recombinant p97 ATPase, Kinase-Glo ATP luminescence, 3 h; inhibition, % at 8 µM; 0.42% of 220,000 active; AID 1481; in the data active means inhibition above about 15%;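 further: 0% = DMSO vehicle and 100% = wells lacking enzyme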
Target sequence (P55072 whole entry, looked up): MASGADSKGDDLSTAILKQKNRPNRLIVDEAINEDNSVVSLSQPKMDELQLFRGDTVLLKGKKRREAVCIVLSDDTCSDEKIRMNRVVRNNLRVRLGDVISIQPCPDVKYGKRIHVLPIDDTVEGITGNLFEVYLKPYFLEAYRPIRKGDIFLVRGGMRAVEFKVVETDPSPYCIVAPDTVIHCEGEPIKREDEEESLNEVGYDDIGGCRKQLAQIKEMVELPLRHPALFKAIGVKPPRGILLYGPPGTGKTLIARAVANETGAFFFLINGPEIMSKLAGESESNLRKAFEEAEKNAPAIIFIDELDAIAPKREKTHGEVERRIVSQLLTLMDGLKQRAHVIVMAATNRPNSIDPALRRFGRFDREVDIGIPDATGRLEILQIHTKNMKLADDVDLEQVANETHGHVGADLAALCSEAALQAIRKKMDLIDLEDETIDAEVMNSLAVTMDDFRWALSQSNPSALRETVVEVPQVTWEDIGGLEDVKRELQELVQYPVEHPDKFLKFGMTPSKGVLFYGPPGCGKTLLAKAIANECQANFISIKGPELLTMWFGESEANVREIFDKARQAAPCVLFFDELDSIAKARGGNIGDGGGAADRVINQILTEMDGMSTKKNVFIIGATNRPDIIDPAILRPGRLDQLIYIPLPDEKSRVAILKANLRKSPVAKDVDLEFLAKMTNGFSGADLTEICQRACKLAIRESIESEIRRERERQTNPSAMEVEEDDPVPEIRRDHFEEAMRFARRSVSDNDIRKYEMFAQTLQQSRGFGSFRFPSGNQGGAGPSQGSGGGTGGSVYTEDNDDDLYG
HCV NS3 hel inh: inhibitors of Hepatitis C virus NS3 helicase; NS3 helicase DNA unwinding, Cy5 molecular beacon fluorescence; inhibition, % at 10.9 µM; 0.56% of 290,000 active; AID 1800;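 active means inhibition above the mean of all tested compounds plus 3 SD, set per campaign, cut at about 35% in these data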;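 further: 0% = DMSO wells and 100% = thioflavine S control wells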
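Control set: DMSO versus 110 µM thioflavine S; Material: NS3 helicase fragment of HCV; Measured by: Cy5 fluorescence at 0 and 60 min, beacon hairpin quenching; Read-out basis: percent inhibition from t60/t0 fluorescence ratio; Times: reaction time 60 min, 25 °C; Repeats: single replicate; Compound dosing: single dose, 10.9 µM nominal final, DMSO 0.8% final.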
CHOP UPR activ: activators of apoptotic arm of unfolded protein response (CHOP); CHO-CHOP luciferase reporter, UPR activation, luminescence; percent of tunicamycin response over DMSO baseline; activation, % at 10 µM; 0.34% of 330,000 active;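 active means at 10 µM dose, activation of 40% or more, normalized to positive control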;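 further: 100% = tunicamycin at 10 µg/mL and 0% = DMSO alone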
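Assay system: CHO-CHOP cells, stable luciferase reporter of PERK-eIF2a-CHOP signalling / Buffer or medium: F12 plus 10% serum / Compound dosing: one dose, 10 µM in 0.5% DMSO / Times: 6 h compound treatment, 37 °C / Technique: luciferase luminescence / Read-out: % reporter activation, DMSO baseline versus tunicamycin full activation / Benchmarks: tunicamycin and DMSO controls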
CHOP inhibitor: CHOP inhibition in unfolded protein response. AID 2732. CHO-K1 CHOP-promoter luciferase, tunicamycin-induced, 15-18 h. inhibition, % at 10 µM. 3.8% of 220,000 active;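 active means compounds that reduced the stress-induced luciferase reporter signal by more than about 70% of percent inhibition, limit read from the data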;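 further: 0% = tunicamycin plus vehicle and 100% = wells without tunicamycin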
PfM18AAP inh: PfM18AAP enzyme inhibition. recombinant PfM18AAP, H-Glu-NHMec fluorogenic cleavage. 1.2% of 290,000 active. inhibition, % at 7.35 µM. AID 1822;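 active means inhibition above the campaign mean inhibition over all tested compounds plus 3 SD, cut at about 28% in these data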;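 further: 0% = plate median of test compound wells and 100% = 2 mM ZnCl2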
UPR XBP1 act: adaptive UPR (XBP1) activation; activation, % at 20 µM; CHO-XBP1 luciferase reporter, IRE1-XBP1 UPR activation, luminescence; percent of tunicamycin response, DMSO as zero; 0.33% of 330,000 active;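 active means versus positive control, 20 µM dose yields 30% or more activation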;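 further: 100% = tunicamycin at 10 µg/mL and 0% = DMSO only wells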
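Material: IRE1-XBP1 luciferase reporter CHO line / Quantity: one thousand reporter cells per well / Buffer or medium: F12 with 10% serum / Compound: 20 µM single concentration, DMSO 1% / Times: 6 h treatment, 37 °C / Detection: Steady-Glo luciferase glow luminescence, 10 min after reagent addition / Benchmarks: tunicamycin high, DMSO low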
* = called active by the depositor; / = not tested or not shown.

SMILES	p97 inhibitor	HCV NS3 hel inh	CHOP UPR activ	CHOP inhibitor	PfM18AAP inh	UPR XBP1 act
CN(C(=O)c1ccc(S(=O)(=O)N2CCCC2)cc1)C1CCS(=O)(=O)C1 (stereo unspecified)	/	/	0.6	/	/	-3.1
Cc1cccc(OCc2nnc(SCC(=O)Nc3ncc(C)s3)o2)c1	3.9	-0.7	3.6	13.3	31.4*	1.2
COc1ccc2c(c1)c1nc3ccccc3nc1n2Cc1ccc(OC)c(OC)c1	-1.5	-7.2	/	84.7*	-1.3	/
CCNc1ccc(Br)cc(C(=O)/C=C/c2ccc(Cl)cc2Cl)c1=O	13.2	25.5	10.0	76.0*	20.8	0.4
Cc1c(C(=O)NCc2ccc(S(N)(=O)=O)cc2)oc2ccc(Cl)cc12	0.8	-3.3	-2.2	16.7	4.8	-0.1
O=C(CSc1nc(=O)n(CCCN2CCOCC2)c2c1CCCC2)Nc1ccc(Cl)cc1	/	/	1.3	/	/	4.0
CN(C)C=Nc1nonc1-c1ncn[nH]1	1.7	5.4	-0.9	12.3	29.9*	-3.3
COC(CN(C(=O)CCl)C(C(=O)NC1CCCCC1)c1ccc(Cl)cc1)OC (stereo unspecified)	-0.8	11.0	-0.5	-109.3	-4.0	0.0
Cc1ccc2c(c1)Oc1ccc(NC(=O)CCl)cc1C(=O)N2	14.0	13.9	15.8	107.1*	-9.7	-5.7
CN(C)c1cc[n+](CC(=O)Nc2ccc(OC(F)F)cc2)cc1	6.9	14.2	-0.7	5.8	4.8	0.9
CCCCNc1oc(-c2ccc(OC)cc2)nc1S(=O)(=O)c1ccccc1	-3.9	-10.7	1.0	71.8*	-4.3	-0.7
C=CC(C)Sc1nc2c(c(=O)n(C)c(=O)n2C)n1Cc1ccccc1Cl (stereo unspecified)	4.5	1.5	-2.3	82.8*	0.9	-2.2
COc1cccc(-c2csc(N3CCN(C(=S)Nc4ccc(Cl)cc4)CC3)n2)c1	-0.4	-12.8	0.6	71.2*	6.8	-1.3
Cc1ccc(/C(O)=C/C(=O)C(=O)NNC(=O)C(O)(c2ccccc2)c2ccccc2)cc1	1.9	30.1	0.3	85.0*	6.5	-5.0
COC(=O)c1sc(NC(=O)c2cc(-c3ccccc3)nc3ccccc23)c(C#N)c1C	0.8	10.4	8.4	75.5*	45.4*	0.2
Cc1cccn2c(=O)c3cc(C(=O)N4CCCCC4C)sc3nc12 (stereo unspecified)	/	/	1.4	/	/	5.7
Cc1ccc(NC2=C(Cl)C(=O)OC2OC(=O)c2ccccc2)c(C)c1 (stereo unspecified)	0.6	-0.5	-0.1	73.7*	-9.4	-4.2
O=C(O)c1ccccc1CSc1nc2ccccc2[nH]1	/	13.8	2.0	/	5.8	-3.5
Cc1ccc(C(=O)N2CCN(c3ccc(NC(=O)c4ccc(Br)o4)cc3)CC2)cc1	-2.4	-0.8	-0.7	71.7*	-4.8	0.9
CCN(C(=O)COC(=O)c1ccccc1Nc1cccc(C)c1C)C1CCS(=O)(=O)C1 (stereo unspecified)	4.1	-7.6	-0.7	70.4*	4.8	0.4
CCOc1ccc(CNC(=S)Nc2ccccc2)cc1Cl	/	-11.6	1.0	/	3.9	-3.0
N#C/C(=C\c1ccc(OCc2ccc(C(=O)O)cc2)cc1)C(=O)N1CCOCC1	3.8	18.2	-9.0	81.8*	-3.6	-5.1
CN(C(=O)Nc1ccc(Cl)cc1Cl)[C@H]1c2cc(Br)ccc2OC[C@H]1CO	-1.5	-19.4	-1.3	89.0*	-2.9	-1.6
CCCCCn1c(Sc2ncccn2)nc2c1c(=O)[nH]c(=O)n2C	-2.1	1.8	-2.9	-19.5	-0.8	-1.2
Nc1cc2nsnc2cc1Br	43.3*	9.1	-0.5	21.9	9.1	-0.6
SMILES	p97 inhibitor	HCV NS3 hel inh	CHOP UPR activ	CHOP inhibitor	PfM18AAP inh	UPR XBP1 act
N#CC(C#N)=Cc1c(N2CCN(c3ccccc3)CC2)nc2ccccn2c1=O	/	-3.0	-0.2	/	2.1	-2.3
COc1cc(/C=C/C(=O)C2C(=O)C=C(C)OC2=O)cc(OC)c1O (stereo unspecified)	9.0	6.3	3.3	19.0	31.0*	0.4
Clc1nssc1=Nc1nncs1	/	/	2.7	/	/	-0.3
N#Cc1ncc(Cc2ccccc2)nc1C#N	/	14.8	60.0*	/	-2.7	1.7
CCCCN1C=CC(=C2C(=O)c3ccccc3C2=O)C=C1	-41.3	-13.6	-10.1	94.3*	2.6	-5.9
Cc1ccc(NC(=O)c2cccc(NC(=O)CC3SC(N4CCCCC4)=NC3=O)c2)nc1 (stereo unspecified)	/	/	1.2	/	/	2.0
CCS(=O)(=O)N1N=C(c2cccc(NS(C)(=O)=O)c2)CC1c1ccc(C)cc1 (stereo unspecified)	-1.6	-8.6	0.5	-12.5	-3.1	3.8
CCCCCCCCNC1=CC(=O)CC(C)(C)C1	-7.3	24.9	-0.4	-14.2	-3.6	2.8
O=C(COc1ccc(Cl)cc1)Nc1ccc(N2CCN(C(=O)c3ccco3)CC2)cc1	-8.0	-7.6	3.0	73.6*	3.6	-5.8
O=[N+]([O-])/C=C/c1cn(Cc2ccc(F)cc2)c2ccccc12	11.0	16.7	9.3	93.2*	14.6	-2.9
CCOc1ncccc1C(=O)OCC(=O)NCCc1ccc(S(N)(=O)=O)cc1	/	/	-0.6	/	/	-1.8
O=C(Nc1ccc(Cl)c(Cl)c1)Nc1ccc(Br)cc1F	2.8	-4.1	3.4	101.4*	2.2	4.8
CCOc1ccc(Cc2c(C)[nH]c3ccc(C(=O)O)cc3c2=S)cc1	/	8.1	3.1	/	17.5	-5.6
O=S(=O)(Oc1ccccc1N1CCCCC1)c1ccccc1	3.9	-4.6	0.7	4.2	-2.6	-0.9
Clc1ccc2nc(-c3ccc(Br)s3)cn2c1	-6.0	6.7	-4.7	75.1*	-3.2	-3.0
COc1ccc(/C(C)=N/OC/C(O)=C(\C#N)c2nc3ccccc3[nH]2)cc1OC	-1.0	5.7	-1.3	39.1	-3.4	-2.3
CCOc1ccc(Nc2oc(-c3ccc(Cl)cc3)nc2C#N)cc1	-4.5	0.6	4.6	75.0*	3.0	4.1
Oc1cc2c(cc1O)C1c3ccc(O)c(O)c3OCC1(O)C2 (stereo unspecified)	15.2*	7.6	-0.2	4.5	79.5*	-1.0
Cc1ccc(S(=O)(=O)/N=C2\C=C(Nc3ccc(O)cc3)C(=O)c3ccccc32)cc1	/	/	-1.9	/	/	-7.0
O=C(Nc1ccc(Cl)cc1)Nc1ccc(Cl)c(Cl)c1	/	/	9.9	/	/	6.5
Cc1nc(NC(=O)/C=C/c2ccccc2)sc1C(=O)Nc1ccc(Cl)cc1	1.9	-2.4	4.2	88.0*	-2.4	5.5
O=C(NC1CCCC1)C(c1cccs1)N(CC1CCCO1)C(=O)Cc1cccs1 (stereo unspecified)	-8.2	-0.8	1.6	-1.1	-6.5	-3.4
